Experimental findings from PubChem BioAssay AID493237 (Broad Institute, 2011) are described below.

Experiment [1] deals with U2OS HRE-luciferase reporter, iron condition, luminescence. Put plainly: HRE reporter activators under added iron – cell-based, U2OS, luminescence, dry powder, set 2, mechanism study for HIF pathway activator project, dose response (AID 493237). In outline:
(§1)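 System: Human U2OS osteosarcoma cells with stable 3×HRE-driven luciferase reporter | Quantity: 6,000 cells per well | Also added: Ferric nitrate at 50 µM final, added before compound | Dosing: 8-point series in threefold dilution steps | Timing: 24 h plating, then 24 h compound exposure at 37 °C | Measured by: Steady-Glo luminescence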

Assay in experiment [2]: as above
The following applies: U2OS HRE-luciferase reporter, iron condition, luminescence; at 38 µM (top of the series). Summed up:
as §1

Where “and” joins values, the source holds several entries; their conditions need not be identical. Equal values may be shown once. Calls of active or inactive are those of the source.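 The calls were made as follows: active = fitted curve reaching 40% activation at a concentration no higher than the top valid dose tested; inconclusive = flat curve between 30 and 70% activation, or poor fit; inactive = the rest, including opposite-direction effects.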

`c1ccc(CCNc2nc(-c3ccccn3)nnc2-c2ccccc2)cc1`: in experiment [1], the AC40 is 10.6 µM.

As to `O=C(NCCN1CCOCC1)c1cc(-c2ccccc2)on1`, the AC40 in experiment [1] was 9.15 µM.

Take `O=C(Nc1ncc2ccccc2n1)c1cc(-c2ccccc2)on1`: in experiment [1], the AC40 is > 38 µM (inactive).

Regarding `O=C(Nc1nc2ccccc2s1)c1cc(-c2ccccc2)on1`, the activation in experiment [2] is 9.12% (inactive).

For the compound `O=C(Nc1nc(-c2ccccc2)cs1)c1cc(-c2ccccc2)on1`, the activation in experiment [2] is -4.82% (inactive).

Take `CN(C)c1nc(-c2ccccn2)nnc1-c1ccccc1`: in experiment [1], the AC40 is 24.5 µM.

Regarding `Cc1cccc(NC(=O)c2cc(-c3ccccc3)on2)n1`, the AC40 in experiment [1] is > 38 µM (inactive).

For the compound `OCCCNc1nc(-c2ccccn2)nnc1-c1ccccc1`, the AC40 in experiment [1] is 23.9 µM.

For the compound `c1ccc(-c2nnc(-c3ccccn3)nc2N2CCC(C3CCCCC3)C2)cc1` (configuration not stated), in experiment [2], the activation is -30.3% (inactive).

Regarding `O=C(NCCCCO)c1cc(-c2ccccc2)on1`, in experiment [1], the AC40 is 1.29 µM.

As to `c1ccc(-c2nnc(Nc3nc(-c4ccccn4)nnc3-c3ccccc3)s2)cc1`, in experiment [1], the AC40 is > 38 µM (inactive).

On to `Oc1ccc(CN2CCC3CCCCC3C2)c2cccnc12` (configuration not stated), for which, in experiment [2], the activation is -51.1% (inactive).

With `c1ccc(-c2nnc(-c3ccccn3)nc2NCC2CCOCC2)cc1`, in experiment [2], the activation is 137% (inactive).

Take `c1ccc(-c2nnc(-c3ccccn3)nc2NCCCN2CCOCC2)cc1`: in experiment [1], the AC40 is 26.1 µM.

Regarding `C[C@@H](Nc1nc(-c2ccccn2)nnc1-c1ccccc1)c1ccccc1`, in experiment [1], the AC40 was 8.05 µM.

`c1ccc(-c2nnc(-c3ccccn3)nc2NCC2CCCCC2)cc1`: in experiment [1], the AC40 was 9.8 µM.

As to `O=C(NCCCO)c1cc(-c2ccccc2)on1`, the AC40 in experiment [1] was 5.66 µM.

For `C[C@H](Nc1nc(-c2ccccn2)nnc1-c1ccccc1)C1CCCCC1`, in experiment [1], the AC40 was 9.72 µM.

For `c1ccc(-c2nnc(-c3ccccn3)nc2Nc2nc3ccccc3s2)cc1`, the activation in experiment [2] was 21.8% (inactive).

For `O=C(c1cc(-c2ccccc2)on1)N1CCC(N2CCCC2)CC1`, the activation in experiment [2] is -1.29% (inactive).

Regarding `O=C(NCc1ccccc1)c1cc(-c2ccccc2)on1`, in experiment [1], the AC40 was > 38 µM (inactive).

Consider `O=C(c1cc(-c2ccccc2)on1)N1CCC(CO)CC1`, for which the activation in experiment [2] is -15.4% (inactive).

Consider `O=C(NC1Cc2ccccc2C1)c1cc(-c2ccccc2)on1`, for which the AC40 in experiment [1] was > 38 µM (inactive).

Regarding `O=C(Nc1ncc(-c2ccccc2)o1)c1cc(-c2ccccc2)on1`, the activation in experiment [2] was -19.3% (inactive).

For `CC(C)(C)CCNc1nc(-c2ccccn2)nnc1-c1ccccc1`, the AC40 in experiment [1] is 10.2 µM and 8.22 µM.

`c1ccc(-c2ccc(CNc3nc(-c4ccccn4)nnc3-c3ccccc3)cc2)cc1`: the AC40 in experiment [1] was 9.52 µM.

`c1ccc(-c2cnc(Nc3nc(-c4ccccn4)nnc3-c3ccccc3)s2)cc1`: the activation in experiment [2] is 1.03% (inactive).

For the compound `Cc1ccc(Nc2nc(-c3ccccn3)nnc2-c2ccccc2)cn1`, the AC40 in experiment [1] was 24.3 µM.

As to `O=C(NC1CCc2ccccc2C1)c1cc(-c2ccccc2)on1` (configuration not stated), the activation in experiment [2] was -15.1% (inactive).

As for `COc1cccc(CNc2nc(-c3ccccn3)nnc2-c2ccccc2)c1`, the AC40 in experiment [1] is 10.7 µM.

For the compound `Oc1ccc(CNC2Cc3ccccc3C2)c2cccnc12`, the activation in experiment [2] was -38.8% (inactive).

Consider `OCC1CCN(Cc2ccc(O)c3ncccc23)CC1`, for which the activation in experiment [2] was -24% (inactive).

Turning to `CC(Nc1nc(-c2ccccn2)nnc1-c1ccccc1)c1ccccc1` (configuration not stated), in experiment [1], the AC40 was 10.3 µM.

On to `CN1CCN(c2nc(-c3ccccn3)nnc2-c2ccccc2)CC1`, for which the AC40 in experiment [1] is 25 µM.

Take `c1ccc(-c2nnc(-c3ccccn3)nc2Nc2cnc3ccccc3n2)cc1`: the AC40 in experiment [1] is 24.8 µM.

For `C[C@@H](Nc1nc(-c2ccccn2)nnc1-c1ccccc1)C1CCCCC1`, the AC40 in experiment [1] is 7.81 µM.

For the compound `Cn1c(-c2ccccc2)cnc1NC(=O)c1cc(-c2ccccc2)on1`, the activation in experiment [2] was 6.19% (inactive).

In the case of `CC(C)(C)OC(=O)N1CCN(Cc2ccc(O)c3ncccc23)CC1`, the activation in experiment [2] is -18.7% (inactive).

Take `O=C(NCCCN1CCOCC1)c1cc(-c2ccccc2)on1`: in experiment [1], the AC40 was 10.3 µM.

With `c1ccc(-c2nnc(-c3ccccn3)nc2NCC2CC2)cc1`, the AC40 in experiment [1] was 24 µM.

For `Cc1ccc(NC(=O)c2cc(-c3ccccc3)on2)cn1`, the activation in experiment [2] was -0.441% (inactive).

For the compound `C=CCNc1nc(-c2ccccn2)nnc1-c1ccccc1`, the AC40 in experiment [1] is 26.5 µM.

As for `c1ccc(-c2nnc(-c3ccccn3)nc2N2CCC(N3CCOCC3)CC2)cc1`, the AC40 in experiment [1] is 21 µM.

Consider `c1ccc(-c2nnc(-c3ccccn3)nc2NCCc2ccccn2)cc1`, for which the AC40 in experiment [1] was 24.3 µM.

In the case of `c1ccc(-c2nnc(-c3ccccn3)nc2N2CCC(c3ccccc3)C2)cc1` (configuration not stated), the AC40 in experiment [1] was 18.7 µM.

With `Cc1cccc(CNC(=O)c2cc(-c3ccccc3)on2)c1`, the activation in experiment [2] was -17.5% (inactive).

`O=C(c1cc(-c2ccccc2)on1)N1CCc2cccnc21`: the activation in experiment [2] was -8.92% (inactive).

For `Clc1cccc(CNc2nc(-c3ccccn3)nnc2-c2ccccc2)c1`, in experiment [1], the AC40 was 11.6 µM.

For `Oc1ccc(CNC2CCc3ccccc32)c2cccnc12` (configuration not stated), the activation in experiment [2] is -45.6% (inactive).

Turning to `Cc1ccccc1CNc1nc(-c2ccccn2)nnc1-c1ccccc1`, the AC40 in experiment [1] is 7.8 µM.

As to `COc1ccc(CNc2nc(-c3ccccn3)nnc2-c2ccccc2)cc1`, the AC40 in experiment [1] is 9.43 µM.

`O=C(Nc1nnc(-c2ccccc2)s1)c1cc(-c2ccccc2)on1`: the activation in experiment [2] was 2.91% (inactive).

For `Cc1ccc(CNc2nc(-c3ccccn3)nnc2-c2ccccc2)cc1C`, the AC40 in experiment [1] is 6.44 µM.

Consider `c1ccc(-c2nnc(-c3ccccn3)nc2N2CCN(c3ccncc3)CC2)cc1`, for which, in experiment [1], the AC40 is 22.9 µM.

`Oc1ccc(CN2CCC(Cc3ccccc3)CC2)c2cccnc12`: the activation in experiment [2] was -17.9% (inactive).

`Cc1cccc(CNc2nc(-c3ccccn3)nnc2-c2ccccc2)c1`: the AC40 in experiment [1] was 8.97 µM.

As to `Cn1c(-c2ccccc2)cnc1Nc1nc(-c2ccccn2)nnc1-c1ccccc1`, the activation in experiment [2] is 11.2% (inactive).

Turning to `O=C(c1cc(-c2ccccc2)on1)N1CCN(c2ccncc2)CC1`, the activation in experiment [2] was -11.7% (inactive).

Regarding `CN(C)CCNC(=O)c1cc(-c2ccccc2)on1`, the activation in experiment [2] is 19.3% (inactive).

Regarding `CN1CCN(C(=O)c2cc(-c3ccccc3)on2)CC1`, the activation in experiment [2] is -32.3% (inactive).

With `O=C(Nc1ccc2ccccc2n1)c1cc(-c2ccccc2)on1`, the activation in experiment [2] was -19.3% (inactive).

Turning to `O=C(NCC1CCCCC1)c1cc(-c2ccccc2)on1`, the activation in experiment [2] was 21.9% (inactive).

As to `c1ccc(-c2nnc(-c3ccccn3)nc2NCc2cccnc2)cc1`, the AC40 in experiment [1] is 25.9 µM.

As to `CC(C)(C)CCNC(=O)c1cc(-c2ccccc2)on1`, in experiment [1], the AC40 was 8.89 µM.

Turning to `CC(C)(C)c1ccc(CNc2nc(-c3ccccn3)nnc2-c2ccccc2)cc1`, in experiment [1], the AC40 was 20.6 µM.

Consider `O=C(c1cc(-c2ccccc2)on1)N1CCC(N2CCOCC2)CC1`, for which the activation in experiment [2] is -12.6% (inactive).

For `Cc1ccccc1CNC(=O)c1cc(-c2ccccc2)on1`, the activation in experiment [2] is 15.4% (inactive).

As to `c1ccc(-c2nnc(-c3ccccn3)nc2NCc2ccccn2)cc1`, in experiment [1], the AC40 is 15.9 µM.

`O=C(Nc1cn2ccccc2n1)c1cc(-c2ccccc2)on1`: in experiment [2], the activation is -9.98% (inactive).

With `COc1ccccc1N1CCN(Cc2ccc(O)c3ncccc23)CC1`, in experiment [2], the activation is -35.6% (inactive).

Take `O=C(NCCN1CCCCC1)c1cc(-c2ccccc2)on1`: the activation in experiment [2] was 15.3% (inactive).

`Cc1ccc(CNc2nc(-c3ccccn3)nnc2-c2ccccc2)cc1`: in experiment [1], the AC40 is 11.4 µM.

On to `O=C(NCCCn1ccnc1)c1cc(-c2ccccc2)on1`, for which, in experiment [1], the AC40 is 4.5 µM.

Regarding `N#CC1(c2ccccc2)CCN(Cc2ccc(O)c3ncccc23)CC1`, in experiment [2], the activation was -19.9% (inactive).

Regarding `O=C(Nc1cnc2ccccc2c1)c1cc(-c2ccccc2)on1`, in experiment [2], the activation was 14% (inactive).

In the case of `O=C(NCC1CC1)c1cc(-c2ccccc2)on1`, the AC40 in experiment [1] is 3.19 µM.

As to `Oc1ccc(CN2CCc3ccccc3C2)c2cccnc12`, the activation in experiment [2] was -30.4% (inactive).

Regarding `c1ccc(-c2cccc(CNc3nc(-c4ccccn4)nnc3-c3ccccc3)c2)cc1`, in experiment [1], the AC40 is 10.1 µM.

`Cn1c(NC(=O)c2cc(-c3ccccc3)on2)nc2ccccc21`: the activation in experiment [2] was 7.37% (inactive).

For `OCC1CCN(c2nc(-c3ccccn3)nnc2-c2ccccc2)CC1`, in experiment [2], the activation is 37.3% (inactive).

Consider `Cc1cccc(Nc2nc(-c3ccccn3)nnc2-c2ccccc2)n1`, for which, in experiment [1], the AC40 is 27.2 µM.

On to `c1ccc(-c2csc(Nc3nc(-c4ccccn4)nnc3-c3ccccc3)n2)cc1`, for which, in experiment [1], the AC40 was > 38 µM (inactive).

Regarding `CCCCNC(=O)c1cc(-c2ccccc2)on1`, in experiment [1], the AC40 was 3.76 µM.

With `CC1CN(Cc2ccc(O)c3ncccc23)CC(C)O1` (configuration not stated), the activation in experiment [2] is -40% (inactive).

Take `c1ccc(-c2nnc(-c3ccccn3)nc2NCCN2CCOCC2)cc1`: in experiment [1], the AC40 is 19.4 µM.

Consider `c1ccc(CNc2nc(-c3ccccn3)nnc2-c2ccccc2)cc1`, for which, in experiment [1], the AC40 is 9.31 µM.

As to `Cc1ccc(CNC(=O)c2cc(-c3ccccc3)on2)cc1`, the activation in experiment [2] is -26.7% (inactive).
